# Assay results taken from ChEMBL document CHEMBL2202989, “New adamantane phenylalkylamines with σ-receptor binding affinity and anticancer activity, associated with putative antagonism of neuropathic pain” (J Med Chem, 2012).
# Tested on: SK-HEP1
# Assay: Growth inhibition of human SKHEP1 cells after 48 hrs by SRB assay
# Type: functional
# Conditions: SK-HEP1, 48 h
# In short: (§1)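 Cells grown in RPMI 1640 with 5% heat-inactivated FCS, 2 mM L-glutamine and antibiotics, 37 °C, 5% CO2. Seeded at 3500–30000 cells/well and left 24 h before dosing. DMSO solutions added at 10-fold dilutions from 100 to 0.01 μM for 48 h. Cells TCA-fixed and SRB-stained, absorbance read at 540 nm; GI50 derived against the time-zero plate.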
Compound,GI50 [µM],TGI [µM]
CN1CCN(Cc2ccc(C(c3ccccc3)C34CC5CC(CC(C5)C3)C4)cc2)CC1 (centres undefined),3.35,5.97

# Same assay, conditions: SK-HEP1, 48 h, read-out: LC50 (the source's name)
row,Compound,CC50 [µM]
1,CN1CCN(Cc2ccc(C(c3ccccc3)C34CC5CC(CC(C5)C3)C4)cc2)CC1 (centres undefined),0.00859

# Tested on: PC-3
# Assay: Growth inhibition of human PC3 cells after 48 hrs by SRB assay
# Type: functional
# Conditions: PC-3, 48 h
# In short: as §1
Compound,GI50 [µM],TGI [µM]
CN1CCN(Cc2ccc(C(c3ccccc3)C34CC5CC(CC(C5)C3)C4)cc2)CC1 (centres undefined),3.55,6.25

# Same assay, conditions: PC-3, 48 h, read-out: LC50 (the source's name)
row,Compound,CC50 [µM]
1,CN1CCN(Cc2ccc(C(c3ccccc3)C34CC5CC(CC(C5)C3)C4)cc2)CC1 (centres undefined),0.0685

# Tested on: OVCAR-5
# Assay: Growth inhibition of human OVCAR5 cells after 48 hrs by SRB assay
# Type: functional
# Conditions: OVCAR-5, 48 h
# In short: as §1
Compound,GI50 [µM],TGI [µM]
CN1CCN(Cc2ccc(C(c3ccccc3)C34CC5CC(CC(C5)C3)C4)cc2)CC1 (centres undefined),5.31,19.7

# Same assay, conditions: OVCAR-5, 48 h, read-out: LC50 (the source's name)
row,Compound,CC50 [µM]
1,CN1CCN(Cc2ccc(C(c3ccccc3)C34CC5CC(CC(C5)C3)C4)cc2)CC1 (centres undefined),0.0577

# Tested on: HCT-15
# Assay: Growth inhibition of human HCT15 cells after 48 hrs by SRB assay
# Type: functional
# Conditions: HCT-15, 48 h
# In short: as §1
Compound,GI50 [µM],TGI [µM]
CN1CCN(Cc2ccc(C(c3ccccc3)C34CC5CC(CC(C5)C3)C4)cc2)CC1 (centres undefined),3.5,6.3

# Same assay, conditions: HCT-15, 48 h, read-out: LC50 (the source's name)
row,Compound,CC50 [µM]
1,CN1CCN(Cc2ccc(C(c3ccccc3)C34CC5CC(CC(C5)C3)C4)cc2)CC1 (centres undefined),0.0091

# Tested on: MIA PaCa-2
# Assay: Growth inhibition of human MIAPaCa2 cells after 48 hrs by SRB assay
# Type: functional
# Conditions: MIA PaCa-2, 48 h
# In short: as §1
Compound,GI50 [µM],TGI [µM]
CN1CCN(Cc2ccc(C(c3ccccc3)C34CC5CC(CC(C5)C3)C4)cc2)CC1 (centres undefined),3.61,6.34

# Same assay, conditions: MIA PaCa-2, 48 h, read-out: LC50 (the source's name)
row,Compound,CC50 [µM]
1,CN1CCN(Cc2ccc(C(c3ccccc3)C34CC5CC(CC(C5)C3)C4)cc2)CC1 (centres undefined),0.00906

# Tested on: MCF7
# Assay: Growth inhibition of human MCF7 cells after 48 hrs by SRB assay
# Type: functional
# Conditions: MCF7, 48 h
# In short: as §1
Compound,GI50 [µM],TGI [µM]
CN1CCN(Cc2ccc(C(c3ccccc3)C34CC5CC(CC(C5)C3)C4)cc2)CC1 (centres undefined),2.25,5.29

# Same assay, conditions: MCF7, 48 h, read-out: LC50 (the source's name)
row,Compound,CC50 [µM]
1,CN1CCN(Cc2ccc(C(c3ccccc3)C34CC5CC(CC(C5)C3)C4)cc2)CC1 (centres undefined),0.00833

# Tested on: NHDF
# Assay: (§2) Growth inhibition of human NHDF cells after 48 hrs by SRB assay
# Type: cell-based
# Conditions: nhdf, 48 h
# In short: as §1
Compound,LC50 [µM],TGI [µM]
CN1CCN(Cc2ccc(C(c3ccccc3)C34CC5CC(CC(C5)C3)C4)cc2)CC1 (centres undefined),100,10.4

# Tested on: not listed separately
# Assay: as §2
# Type: cell-based
# Conditions: NHDF cells
# In short: as §1
row,Compound,GI50 at 48 h [µM]
1,CN1CCN(Cc2ccc(C(c3ccccc3)C34CC5CC(CC(C5)C3)C4)cc2)CC1 (centres undefined),5.12

# Tested on: BXPC-3
# Assay: Growth inhibition of human BxPC3 cells after 48 hrs by SRB assay
# Type: functional
# Conditions: BXPC-3, 48 h
# In short: as §1
Compound,GI50 [µM],LC50 [µM],TGI [µM]
CN1CCN(Cc2ccc(C(c3ccccc3)C34CC5CC(CC(C5)C3)C4)cc2)CC1 (centres undefined),4.83,0.00913,6.98

# Molecular target: Sigma non-opioid intracellular receptor 1 (Homo sapiens, UniProt Q99720)
# Sequence (Q99720 whole entry): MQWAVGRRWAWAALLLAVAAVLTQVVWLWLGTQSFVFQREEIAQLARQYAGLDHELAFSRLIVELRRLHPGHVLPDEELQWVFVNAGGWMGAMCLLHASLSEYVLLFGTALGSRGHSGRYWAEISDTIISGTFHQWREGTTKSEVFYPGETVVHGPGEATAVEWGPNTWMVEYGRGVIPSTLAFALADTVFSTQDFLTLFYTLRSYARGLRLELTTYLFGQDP
# Assay: Displacement of [3H]-(+)-pentazocine from sigma 1 receptor in human Jurkat cell membrane
# Type: cell membranes
# Conditions: not given
# In short: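 Jurkat cell membranes incubated with 8 nM [3H](+)-pentazocine and a range of test concentrations for 2 h at 22 °C in Tris-HCl buffer, pH 7.4. Nonspecific binding defined with 10 μM haloperidol. Run in triplicate.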
row,Compound,IC50 [µM]
1,CN1CCN(Cc2ccc(C(c3ccccc3)C34CC5CC(CC(C5)C3)C4)cc2)CC1 (centres undefined),0.0052

# Tested on: U-251
# Assay: Growth inhibition of human U251 cells after 48 hrs by SRB assay
# Type: functional
# Conditions: U-251, 48 h
# In short: as §1
Compound,GI50 [µM],TGI [µM]
CN1CCN(Cc2ccc(C(c3ccccc3)C34CC5CC(CC(C5)C3)C4)cc2)CC1 (centres undefined),3.62,6.55

# Same assay, conditions: U-251, 48 h, read-out: LC50 (the source's name)
row,Compound,CC50 [µM]
1,CN1CCN(Cc2ccc(C(c3ccccc3)C34CC5CC(CC(C5)C3)C4)cc2)CC1 (centres undefined),0.00947

# Molecular target: not listed separately
# Assay: Displacement of [3H]1,3-di-otolylguanidine from sigma 2 receptor in rat cerebral cortex membranes
# Type: cell membranes, Membrane
# Conditions: not given
# In short: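 Rat cerebral cortex membranes incubated with 5 nM [3H]DTG plus 300 nM (+)-pentazocine to mask σ1 sites, together with a range of test concentrations, 2 h at 22 °C in Tris-HCl, pH 7.4. Nonspecific binding defined with 10 μM haloperidol.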
row,Compound,IC50 [µM]
1,CN1CCN(Cc2ccc(C(c3ccccc3)C34CC5CC(CC(C5)C3)C4)cc2)CC1 (centres undefined),0.11

# Tested on: HL-60(TB)
# Assay: Growth inhibition of human HL-60(TB) cells after 48 hrs by SRB assay
# Type: functional
# Conditions: HL-60, 48 h
# In short: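 Cells kept in RPMI 1640 with 5% FCS at 37 °C, 5% CO2, and seeded 24 h before dosing. Compound given from DMSO at 10-fold dilutions, 100 to 0.01 μM, for 48 h. Cells fixed with TCA, stained with SRB, absorbance read at 540 nm. GI50 taken from a time-zero plate.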
Compound,GI50 [µM],TGI [µM]
CN1CCN(Cc2ccc(C(c3ccccc3)C34CC5CC(CC(C5)C3)C4)cc2)CC1 (centres undefined),0.00463,0.00914

# Same assay, conditions: HL-60, 48 h, read-out: LC50 (the source's name)
row,Compound,CC50 [µM]
1,CN1CCN(Cc2ccc(C(c3ccccc3)C34CC5CC(CC(C5)C3)C4)cc2)CC1 (centres undefined),0.1

# Tested on: not listed separately
# Assay: Growth inhibition of human MSC cells after 48 hrs by SRB assay
# Type: cell-based
# Conditions: not given
# In short: as §1
row,Compound,TGI [µM]
1,CN1CCN(Cc2ccc(C(c3ccccc3)C34CC5CC(CC(C5)C3)C4)cc2)CC1 (centres undefined),4.44

# Tested on: HUVEC
# Assay: (§3) Growth inhibition of human HUVEC cells after 48 hrs by SRB assay
# Type: cell-based
# Conditions: huvec, 48 h
# In short: as §1
Compound,LC50 [µM],TGI [µM]
CN1CCN(Cc2ccc(C(c3ccccc3)C34CC5CC(CC(C5)C3)C4)cc2)CC1 (centres undefined),100,7.3

# Tested on: not listed separately
# Assay: as §3
# Type: cell-based
# Conditions: HUVEC cells
# In short: as §1
row,Compound,GI50 at 48 h [µM]
1,CN1CCN(Cc2ccc(C(c3ccccc3)C34CC5CC(CC(C5)C3)C4)cc2)CC1 (centres undefined),4.12

# Tested on: DU-145
# Assay: Growth inhibition of human DU145 cells after 48 hrs by SRB assay
# Type: functional
# Conditions: DU-145, 48 h
# In short: as §1
Compound,GI50 [µM],TGI [µM]
CN1CCN(Cc2ccc(C(c3ccccc3)C34CC5CC(CC(C5)C3)C4)cc2)CC1 (centres undefined),3.01,6.41

# Same assay, conditions: DU-145, 48 h, read-out: LC50 (the source's name)
row,Compound,CC50 [µM]
1,CN1CCN(Cc2ccc(C(c3ccccc3)C34CC5CC(CC(C5)C3)C4)cc2)CC1 (centres undefined),0.00908
